According to ChEMBL document CHEMBL1154682, “Discovery of novel benzoxazinones as potent and orally active long chain fatty acid elongase 6 inhibitors” (J Med Chem, 2009):
pIC50: −log10 of the molar value. Active and inactive are the calls of the source. The rule behind the calls is not given here.

Columns and labels:
[1] = target: T1, Very long chain fatty acid elongase 6 (Homo sapiens, UniProt Q9H5J4); assay: Inhibition of human ELOVL6 expressed in Pichia pastoris using palmitoyl-CoA by long chain fatty acyl-CoA elongation assay
T1 sequence (Q9H5J4 whole entry): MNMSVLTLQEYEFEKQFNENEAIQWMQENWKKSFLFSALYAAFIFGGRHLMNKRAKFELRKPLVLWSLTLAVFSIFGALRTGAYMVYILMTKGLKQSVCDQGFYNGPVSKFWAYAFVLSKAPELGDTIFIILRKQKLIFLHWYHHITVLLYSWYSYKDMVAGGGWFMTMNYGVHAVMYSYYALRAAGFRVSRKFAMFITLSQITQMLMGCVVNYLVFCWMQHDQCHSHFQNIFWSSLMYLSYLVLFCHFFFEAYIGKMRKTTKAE
Procedure, shortened: (§1)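 Microsomes (3 μg) from Pichia pastoris SMD1168 expressing FLAG-tagged human or mouse ELOVL6 were incubated 1 h at 37 °C in 100 mM potassium phosphate pH 6.5 with 40 μM palmitoyl-CoA, 20 μM malonyl-CoA plus [14C]-malonyl-CoA, 500 μM NADPH, 200 μM BSA and 1 μM rotenone. DMSO was 1.0% final. After HCl hydrolysis, filter-retained 14C was counted. IC50 came from nonlinear regression on % of control.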

[2] = target: T2, Very long chain fatty acid elongase 6 (Mus musculus, UniProt Q920L5); assay: Inhibition of mouse ELOVL6 expressed in Pichia pastoris using palmitoyl-CoA by long chain fatty acyl-CoA elongation assay; procedure, shortened: as §1
T2 sequence (Q920L5 whole entry): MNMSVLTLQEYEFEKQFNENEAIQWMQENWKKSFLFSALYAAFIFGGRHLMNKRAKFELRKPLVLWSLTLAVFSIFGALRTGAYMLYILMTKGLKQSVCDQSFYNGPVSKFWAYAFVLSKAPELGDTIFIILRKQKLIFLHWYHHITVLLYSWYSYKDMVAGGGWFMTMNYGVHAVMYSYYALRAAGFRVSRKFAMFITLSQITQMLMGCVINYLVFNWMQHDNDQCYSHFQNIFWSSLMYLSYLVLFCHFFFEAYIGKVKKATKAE

[3] = target: T2, Very long chain fatty acid elongase 6; assay: Inhibition of ELOVL6 in mouse H2.35 cells assessed as elongation index; assay type: cell-based
Procedure, shortened: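 Subconfluent mouse hepatoma H2.35 cells were kept at 33 °C in DMEM with 200 nM dexamethasone and 4% FBS. Lipids were hydrolysed in NaOH at 70 °C, and fatty acids extracted and quantified by radio-HPLC. Elongation index = (C18:0 + C18:1) / (C16:0 + C16:1).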

[4] = Unbound fraction in C57BL/6N mouse plasma; assay type: ADME, cell-free
Procedure, shortened: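 Equilibrium dialysis was run with C57BL/6N mouse plasma adjusted to pH 7.4 and spiked with 1 μM compound, dialysed against PBS for 6 h at 37 °C. Both sides were analysed by LC-MS/MS. Unbound fraction = Cf/Cp × 100. Mean of n = 3.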

[5] = Plasma concentration in C57BL/6J mouse at 10 mg/kg, po after 2 hrs; assay type: ADME, organism-based; set-up: dose 10 mg/kg, route oral
Procedure, shortened: (§2)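 Male C57BL/6J mice were given a single oral gavage of 10 mg/kg in 0.5% methylcellulose suspension. Abdominal-vein blood and liver were taken 2 h after dosing. Liver was homogenized in PBS pH 7.4. Plasma and homogenate were deproteinized with ethanol containing internal standard before analysis.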

[6] = Drug level in C57BL/6J mouse liver at 10 mg/kg, po after 2 hrs; assay type: ADME, organism-based; set-up: dose 10 mg/kg, route oral; conditions: read-out: Drug uptake; procedure, shortened: as §2
Mus musculus [7] = assay: Reduction of elongation index of liver lipids in C57BL/6J mouse at 1 mg/kg, po; assay type: functional, organism-based; set-up: dose 1 mg/kg
Procedure, shortened: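 Male C57BL/6J mice were dosed orally in 0.5% methylcellulose. [1-14C]palmitic acid, 10 μCi/body, was given intraperitoneally 1 h later. Liver was taken 2 h after dosing and saponified in KOH/ethanol at 70 °C. Labelled fatty acids were quantified by radio-HPLC, with elongation index C18/C16 expressed as % of control. Four mice per treatment.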

[8] = Plasma concentration in C57BL/6J mouse at 30 mg/kg, po twice daily after 3 days; assay type: ADME, organism-based; set-up: dose 30 mg/kg, route oral
Mus musculus [9] = assay: Reduction of elongation index of total fatty acids in C57BL/6J mouse liver at 30 mg/kg, po twice daily for 3 days; assay type: functional, organism-based; set-up: dose 30 mg/kg
Procedure, shortened: (§3)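 Male C57BL/6J mice received 30 mg/kg orally twice daily for 3 days. Liver and plasma were hydrolysed in NaOH/ethanol with C17:0 internal standard. Fatty acids were derivatized with 2-nitrophenylhydrazine and measured by HPLC-UV at 400 nm. Elongation index (C18/C16) was expressed as % of vehicle control. Six mice per group.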

Mus musculus [10] = assay: Reduction of elongation index of total fatty acids in C57BL/6J mouse plasma at 30 mg/kg, po twice daily for 3 days; assay type: functional, organism-based; set-up: dose 30 mg/kg; procedure, shortened: as §3
[11] = target: T3, Very long chain fatty acid elongase 1 (Homo sapiens, UniProt Q9BW60); assay: Inhibition of human ELOVL1
T3 sequence (Q9BW60 whole entry): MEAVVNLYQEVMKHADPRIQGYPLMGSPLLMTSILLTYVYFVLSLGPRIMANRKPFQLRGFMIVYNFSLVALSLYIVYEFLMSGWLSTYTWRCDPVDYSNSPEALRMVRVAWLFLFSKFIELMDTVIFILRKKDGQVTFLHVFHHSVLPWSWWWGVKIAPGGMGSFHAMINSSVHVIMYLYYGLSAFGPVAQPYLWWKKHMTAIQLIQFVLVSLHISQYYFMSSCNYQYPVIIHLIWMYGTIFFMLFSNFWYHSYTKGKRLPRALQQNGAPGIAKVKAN
Procedure, shortened: (§4)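 Microsomes were prepared from Pichia pastoris SMD1168 expressing FLAG-tagged human or mouse ELOVL. Incubation ran 1 h at 37 °C in 100 mM potassium phosphate pH 6.5 with 200 μM BSA, 500 μM NADPH, 1 μM rotenone, 20 μM malonyl-CoA plus [14C]-malonyl-CoA, and acyl-CoA: ELOVL1 and ELOVL3, 10 μM stearoyl-CoA; ELOVL2, 10 μM arachidonoyl-CoA; ELOVL5, 40 μM arachidonoyl-CoA. DMSO was 1.0% final. Products were acid-hydrolysed and filter-bound radioactivity counted.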

[12] = target: T4, Very long chain fatty acid elongase 2 (Homo sapiens, UniProt Q9NXB9); assay: Inhibition of human ELOVL2; procedure, shortened: as §4
T4 sequence (Q9NXB9 whole entry): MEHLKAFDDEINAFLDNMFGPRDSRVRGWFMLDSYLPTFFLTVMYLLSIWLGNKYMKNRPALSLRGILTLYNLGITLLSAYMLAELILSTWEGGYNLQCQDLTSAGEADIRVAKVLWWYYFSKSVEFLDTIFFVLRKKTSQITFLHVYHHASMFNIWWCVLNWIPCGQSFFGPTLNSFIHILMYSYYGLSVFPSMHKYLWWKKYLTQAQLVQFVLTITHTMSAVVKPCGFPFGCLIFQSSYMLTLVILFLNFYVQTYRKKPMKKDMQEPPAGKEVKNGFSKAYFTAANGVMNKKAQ

[13] = target: T5, Very long chain fatty acid elongase 3 (Homo sapiens, UniProt Q9HB03); assay: Inhibition of human ELOVL3; procedure, shortened: as §4
T5 sequence (Q9HB03 whole entry): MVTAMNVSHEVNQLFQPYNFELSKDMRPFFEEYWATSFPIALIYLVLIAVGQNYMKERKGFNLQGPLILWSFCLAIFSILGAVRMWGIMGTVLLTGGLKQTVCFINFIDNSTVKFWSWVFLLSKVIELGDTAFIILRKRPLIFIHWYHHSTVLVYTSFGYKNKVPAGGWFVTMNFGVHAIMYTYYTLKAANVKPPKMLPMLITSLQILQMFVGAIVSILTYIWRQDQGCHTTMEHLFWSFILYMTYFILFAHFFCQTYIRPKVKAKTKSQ

[14] = target: T6, Very long chain fatty acid elongase 5 (Homo sapiens, UniProt Q9NYP7); assay: Inhibition of human ELOVL5; procedure, shortened: as §4
T6 sequence (Q9NYP7 whole entry): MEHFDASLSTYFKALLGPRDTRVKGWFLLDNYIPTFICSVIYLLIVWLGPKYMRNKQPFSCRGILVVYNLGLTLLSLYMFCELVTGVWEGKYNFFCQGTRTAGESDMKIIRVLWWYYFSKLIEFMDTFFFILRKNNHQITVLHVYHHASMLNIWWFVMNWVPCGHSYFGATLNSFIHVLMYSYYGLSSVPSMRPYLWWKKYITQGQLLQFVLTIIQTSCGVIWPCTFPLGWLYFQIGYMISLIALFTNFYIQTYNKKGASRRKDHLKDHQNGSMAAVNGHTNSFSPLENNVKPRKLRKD

[15] = target: T7, Very long chain fatty acid elongase 3 (Mus musculus, UniProt O35949); assay: Inhibition of mouse ELOVL3; procedure, shortened: as §4
T7 sequence (O35949 whole entry): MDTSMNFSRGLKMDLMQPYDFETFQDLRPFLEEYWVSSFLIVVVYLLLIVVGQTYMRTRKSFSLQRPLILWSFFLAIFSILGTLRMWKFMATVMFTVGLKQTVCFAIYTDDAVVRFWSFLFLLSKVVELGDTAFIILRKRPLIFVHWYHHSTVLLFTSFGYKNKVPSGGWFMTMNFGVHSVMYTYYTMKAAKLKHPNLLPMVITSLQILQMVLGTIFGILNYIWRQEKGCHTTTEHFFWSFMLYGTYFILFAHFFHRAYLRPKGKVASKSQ

[16] = Plasma clearance in Sprague-Dawley rat at 1 mg/kg, iv and 3 mg/kg, po; assay type: ADME, organism-based
Procedure, shortened: (§5)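 Male SD rats, single dose: iv 1 mg/kg in PEG400/EtOH/H2O 50/10/40 or oral gavage 3 mg/kg in 0.5% methylcellulose suspension. Plasma was sampled at multiple time points up to 24 h, deproteinized with ethanol containing internal standard, and assayed. Values are means of n = 3 animals. Bioavailability was taken from AUC0-∞ after iv versus po.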

[17] = Volume of distribution at steady state in Sprague-Dawley rat at 1 mg/kg, iv; assay type: ADME, organism-based; set-up: dose 1 mg/kg, route intravenous; conditions: in vivo, read-out: Vdss; procedure, shortened: as §5
[18] = Half life in Sprague-Dawley rat at 1 mg/kg, iv; assay type: ADME, organism-based; set-up: dose 1 mg/kg, route intravenous; conditions: in vivo; procedure, shortened: as §5
[19] = Cmax in Sprague-Dawley rat at 1 mg/kg, iv and 3 mg/kg, po; assay type: ADME, organism-based; conditions: in vivo; procedure, shortened: as §5
[20] = AUC (0 to infinity) in Sprague-Dawley rat at 1 mg/kg, iv and 3 mg/kg, po; assay type: ADME, organism-based; conditions: plasma; procedure, shortened: as §5
[21] = Oral bioavailability in Sprague-Dawley rat at 3 mg/kg; assay type: ADME, organism-based; conditions: in vivo; procedure, shortened: as §5
[22] = Plasma concentration in C57BL/6J mouse at 30 mg/kg, po after 2 hrs; assay type: ADME, organism-based; set-up: dose 30 mg/kg, route oral; conditions: read-out: Concentration_plasma
Procedure, shortened: (§6)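 Male C57BL/6J mice were given a single oral gavage of 30 mg/kg in 0.5% methylcellulose suspension. Plasma was sampled at 2, 4, 8 and 24 h, deproteinized with ethanol containing internal standard, and assayed. Values are means of n = 3 animals.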

[23] = Plasma concentration in C57BL/6J mouse at 30 mg/kg, po after 4 hrs; assay type: ADME, organism-based; set-up: dose 30 mg/kg, route oral; conditions: read-out: Concentration_plasma; procedure, shortened: as §6
[24] = Plasma concentration in C57BL/6J mouse at 30 mg/kg, po after 8 hrs; assay type: ADME, organism-based; set-up: dose 30 mg/kg, route oral; conditions: read-out: Concentration_plasma; procedure, shortened: as §6
[25] = Plasma concentration in C57BL/6J mouse at 1 mg/kg, po after 2 hrs; assay type: ADME, organism-based; set-up: dose 1 mg/kg, route oral

CS(=O)(=O)c1ccc(C(=O)NCC2(C(F)(F)F)OC(=O)Nc3ccc(Cl)cc32)cc1 (stereo not given)
pIC50 [1]: < 5.00

O=C1Nc2ccc(Cl)cc2C(CNC(=O)c2ccc(-c3ccccc3)cc2)(C(F)(F)F)O1 (stereo not given)
pIC50 [1]: < 5.00

CC1(COC(=O)Nc2ccc(F)cc2)OC(=O)Nc2ccc(Cl)cc21 (stereo not given)
pIC50 [1]: 5.87

O=C1Nc2ccc(-c3cn[nH]c3)cc2C(CNC(=O)c2ccc(F)cc2)(C(F)(F)F)O1 (single isomer, unassigned; (+))
pIC50 [2]: 7.70 | pIC50 [3]: 7.30

O=C1Nc2ccc(-c3ccn[nH]3)cc2[C@](CNC(=O)c2ccc(F)cc2)(C(F)(F)F)O1
pIC50 [2]: 7.85 | pIC50 [3]: 8.44 | fraction unbound [4]: 0.107 | concentration at 2 h [5]: 660 nM | concentration at 2 h [6]: 12.5 µM | Activity (Mus musculus [7]): Active | concentration at 72 h [8]: > 540 nM | Activity (Mus musculus [9]): Active | Activity (Mus musculus [10]): inactive | pIC50 [11]: 5.15 | pIC50 [12]: < 5.00 | pIC50 [13]: 6.89 | pIC50 [14]: < 5.00 | pIC50 [15]: 7.72 | clearance [16]: 11 mL/min/kg | Vd [17]: 0.7 L/kg | half-life [18]: 114 min | Cmax [19]: 2400 nM | AUC(0-inf) [20]: 4.69 µM·h | bioavailability [21]: 30% | concentration at 2 h [22]: 11.7 µM | concentration at 4 h [23]: 3.7 µM | concentration at 8 h [24]: 700 nM | concentration at 2 h [25]: 540 nM

O=C(Nc1ccc(F)cc1)OCC1(C2CC2)OC(=O)Nc2ccc(Cl)cc21 (stereo not given)
pIC50 [1]: 5.85
